Laboratory results from ChEMBL document CHEMBL5058577, “EUbOPEN Chemogenomics Library 2 (Multiplex)” (2022).

Tested on: HEK-293T
Test: Multiplex assay against HEK293T
Assay type: toxicity, cell-based
Conditions: human
Outline: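 Live cells were stained at seeding with Hoechst33342, BioTracker Green Microtubule Cytoskeleton Dye, MitoTracker Red and Annexin V Alexa Fluor 680, then imaged on a CQ1 microscope at 37°C and 5% CO2 after compound addition. CellPathfinder machine-learning gating split cells into Hoechst high-intensity objects or normal cells. Normal cells were split into healthy, pyknosed or fragmented nuclei, and pyknosed cells into mitotic or apoptotic. Tubulin, mitochondrial-mass and membrane-permeability phenotypes are per cents of healthy-nucleus cells.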

[1] = 12 h, 1 µM, compound concentration 1 uM, replicate 1
[2] = 12 h, 1 µM, compound concentration 1 uM, replicate 2
[3] = 12 h, 10 µM, compound concentration 10 uM, replicate 1
[4] = 12 h, 10 µM, compound concentration 10 uM, replicate 2
[5] = 24 h, 1 µM, compound concentration 1 uM, replicate 1
[6] = 24 h, 1 µM, compound concentration 1 uM, replicate 2
[7] = 24 h, 10 µM, compound concentration 10 uM, replicate 1
[8] = 24 h, 10 µM, compound concentration 10 uM, replicate 2
[9] = 48 h, 1 µM, compound concentration 1 uM, replicate 1
[10] = 48 h, 1 µM, compound concentration 1 uM, replicate 2
[11] = 48 h, 10 µM, compound concentration 10 uM, replicate 1
[12] = 48 h, 10 µM, compound concentration 10 uM, replicate 2

SMILES: Cc1ccc(/C(=C\CN2CCCC2)c2ccccn2)cc1 [TRIPROLIDINE]
- Population Apoptotic (%) [1]: 34%
- Population Fragmented Nuclei (%) [1]: 6%
- Population Healthy Nuclei (%) [1]: 83%
- Population Hoechst High Intensity Objects (%) [1]: 7%
- Population Membrane Permeable-Phenotype (%) [1]: 0%
- Population Mitochondria Different-Phenotype (%) [1]: 45%
- Population Mitotic Cells (%) [1]: 65%
- Population Normal (%) [1]: 92%
- Population Pyknosed Nuclei (%) [1]: 9%
- Population Tubulin-Different-Phenotype (%) [1]: 24%
- Total Cell Count [1]: 424
- Population Apoptotic (%) [2]: 50%
- Population Fragmented Nuclei (%) [2]: 3%
- Population Healthy Nuclei (%) [2]: 84%
- Population Hoechst High Intensity Objects (%) [2]: 5%
- Population Mitochondria Different-Phenotype (%) [2]: 55%
- Population Mitotic Cells (%) [2]: 50%
- Population Normal (%) [2]: 94%
- Population Pyknosed Nuclei (%) [2]: 11%
- Population Tubulin-Different-Phenotype (%) [2]: 17%
- Total Cell Count [2]: 446
- Population Apoptotic (%) [3]: 44%
- Population Fragmented Nuclei (%) [3]: 10%
- Population Healthy Nuclei (%) [3]: 72%
- Population Hoechst High Intensity Objects (%) [3]: 15%
- Population Membrane Permeable-Phenotype (%) [3]: 0%
- Population Mitochondria Different-Phenotype (%) [3]: 67%
- Population Mitotic Cells (%) [3]: 56%
- Population Normal (%) [3]: 84%
- Population Pyknosed Nuclei (%) [3]: 16%
- Population Tubulin-Different-Phenotype (%) [3]: 53%
- Total Cell Count [3]: 368
- Population Fragmented Nuclei (%) [4]: 6%
- Population Healthy Nuclei (%) [4]: 77%
- Population Hoechst High Intensity Objects (%) [4]: 8%
- Population Mitochondria Different-Phenotype (%) [4]: 74%
- Population Normal (%) [4]: 91%
- Population Pyknosed Nuclei (%) [4]: 15%
- Population Tubulin-Different-Phenotype (%) [4]: 45%
- Total Cell Count [4]: 344
- Population Apoptotic (%) [5]: 30%
- Population Fragmented Nuclei (%) [5]: 10%
- Population Healthy Nuclei (%) [5]: 78%
- Population Hoechst High Intensity Objects (%) [5]: 3%
- Population Membrane Permeable-Phenotype (%) [5]: 0%
- Population Mitochondria Different-Phenotype (%) [5]: 27%
- Population Mitotic Cells (%) [5]: 70%
- Population Normal (%) [5]: 96%
- Population Pyknosed Nuclei (%) [5]: 10%
- Population Tubulin-Different-Phenotype (%) [5]: 18%
- Total Cell Count [5]: 574
- Population Fragmented Nuclei (%) [6]: 9%
- Population Healthy Nuclei (%) [6]: 82%
- Population Hoechst High Intensity Objects (%) [6]: 7%
- Population Mitochondria Different-Phenotype (%) [6]: 34%
- Population Mitotic Cells (%) [6]: 69%
- Population Normal (%) [6]: 92%
- Population Pyknosed Nuclei (%) [6]: 7%
- Population Tubulin-Different-Phenotype (%) [6]: 9%
- Total Cell Count [6]: 541
- Population Apoptotic (%) [7]: 36%
- Population Fragmented Nuclei (%) [7]: 8%
- Population Healthy Nuclei (%) [7]: 78%
- Population Hoechst High Intensity Objects (%) [7]: 9%
- Population Membrane Permeable-Phenotype (%) [7]: 0%
- Population Mitochondria Different-Phenotype (%) [7]: 55%
- Population Mitotic Cells (%) [7]: 63%
- Population Normal (%) [7]: 90%
- Population Pyknosed Nuclei (%) [7]: 13%
- Population Tubulin-Different-Phenotype (%) [7]: 43%
- Total Cell Count [7]: 490
- Population Apoptotic (%) [8]: 27%
- Population Fragmented Nuclei (%) [8]: 9%
- Population Healthy Nuclei (%) [8]: 80%
- Population Hoechst High Intensity Objects (%) [8]: 4%
- Population Mitochondria Different-Phenotype (%) [8]: 54%
- Population Mitotic Cells (%) [8]: 72%
- Population Normal (%) [8]: 95%
- Population Pyknosed Nuclei (%) [8]: 10%
- Population Tubulin-Different-Phenotype (%) [8]: 26%
- Total Cell Count [8]: 464
- Population Apoptotic (%) [9]: 16%
- Population Fragmented Nuclei (%) [9]: 14%
- Population Healthy Nuclei (%) [9]: 79%
- Population Hoechst High Intensity Objects (%) [9]: 1%
- Population Membrane Permeable-Phenotype (%) [9]: 2%
- Population Mitochondria Different-Phenotype (%) [9]: 17%
- Population Mitotic Cells (%) [9]: 83%
- Population Normal (%) [9]: 98%
- Population Pyknosed Nuclei (%) [9]: 6%
- Population Tubulin-Different-Phenotype (%) [9]: 11%
- Total Cell Count [9]: 950
- Population Apoptotic (%) [10]: 37%
- Population Fragmented Nuclei (%) [10]: 10%
- Population Healthy Nuclei (%) [10]: 84%
- Population Hoechst High Intensity Objects (%) [10]: 3%
- Population Membrane Permeable-Phenotype (%) [10]: 1%
- Population Mitochondria Different-Phenotype (%) [10]: 13%
- Population Mitotic Cells (%) [10]: 62%
- Population Normal (%) [10]: 96%
- Population Pyknosed Nuclei (%) [10]: 4%
- Population Tubulin-Different-Phenotype (%) [10]: 6%
- Total Cell Count [10]: 837
- Population Apoptotic (%) [11]: 43%
- Population Fragmented Nuclei (%) [11]: 16%
- Population Healthy Nuclei (%) [11]: 74%
- Population Hoechst High Intensity Objects (%) [11]: 6%
- Population Membrane Permeable-Phenotype (%) [11]: 0%
- Population Mitochondria Different-Phenotype (%) [11]: 46%
- Population Mitotic Cells (%) [11]: 56%
- Population Normal (%) [11]: 93%
- Population Pyknosed Nuclei (%) [11]: 9%
- Population Tubulin-Different-Phenotype (%) [11]: 29%
- Total Cell Count [11]: 674
- Population Apoptotic (%) [12]: 33%
- Population Fragmented Nuclei (%) [12]: 13%
- Population Healthy Nuclei (%) [12]: 78%
- Population Hoechst High Intensity Objects (%) [12]: 4%
- Population Membrane Permeable-Phenotype (%) [12]: 1%
- Population Mitochondria Different-Phenotype (%) [12]: 43%
- Population Mitotic Cells (%) [12]: 66%
- Population Normal (%) [12]: 95%
- Population Pyknosed Nuclei (%) [12]: 7%
- Population Tubulin-Different-Phenotype (%) [12]: 25%
- Total Cell Count [12]: 644

SMILES: CCCC(CCC)C(=O)O [VALPROIC ACID]
- Population Apoptotic (%) [1]: 39%
- Population Fragmented Nuclei (%) [1]: 6%
- Population Healthy Nuclei (%) [1]: 81%
- Population Hoechst High Intensity Objects (%) [1]: 6%
- Population Membrane Permeable-Phenotype (%) [1]: 0%
- Population Mitochondria Different-Phenotype (%) [1]: 29%
- Population Mitotic Cells (%) [1]: 60%
- Population Normal (%) [1]: 93%
- Population Pyknosed Nuclei (%) [1]: 12%
- Population Tubulin-Different-Phenotype (%) [1]: 20%
- Total Cell Count [1]: 513
- Population Apoptotic (%) [2]: 28%
- Population Fragmented Nuclei (%) [2]: 5%
- Population Healthy Nuclei (%) [2]: 79%
- Population Hoechst High Intensity Objects (%) [2]: 5%
- Population Mitochondria Different-Phenotype (%) [2]: 46%
- Population Mitotic Cells (%) [2]: 71%
- Population Normal (%) [2]: 94%
- Population Pyknosed Nuclei (%) [2]: 15%
- Population Tubulin-Different-Phenotype (%) [2]: 16%
- Total Cell Count [2]: 367
- Population Apoptotic (%) [3]: 34%
- Population Fragmented Nuclei (%) [3]: 6%
- Population Healthy Nuclei (%) [3]: 82%
- Population Hoechst High Intensity Objects (%) [3]: 6%
- Population Membrane Permeable-Phenotype (%) [3]: 0%
- Population Mitochondria Different-Phenotype (%) [3]: 40%
- Population Mitotic Cells (%) [3]: 66%
- Population Normal (%) [3]: 93%
- Population Pyknosed Nuclei (%) [3]: 11%
- Population Tubulin-Different-Phenotype (%) [3]: 26%
- Total Cell Count [3]: 455
- Population Apoptotic (%) [4]: 44%
- Population Fragmented Nuclei (%) [4]: 7%
- Population Healthy Nuclei (%) [4]: 81%
- Population Mitochondria Different-Phenotype (%) [4]: 49%
- Population Mitotic Cells (%) [4]: 55%
- Population Tubulin-Different-Phenotype (%) [4]: 20%
- Total Cell Count [4]: 446
- Population Apoptotic (%) [5]: 28%
- Population Fragmented Nuclei (%) [5]: 8%
- Population Healthy Nuclei (%) [5]: 78%
- Population Hoechst High Intensity Objects (%) [5]: 4%
- Population Membrane Permeable-Phenotype (%) [5]: 1%
- Population Mitochondria Different-Phenotype (%) [5]: 22%
- Population Mitotic Cells (%) [5]: 71%
- Population Normal (%) [5]: 95%
- Population Pyknosed Nuclei (%) [5]: 12%
- Population Tubulin-Different-Phenotype (%) [5]: 16%
- Total Cell Count [5]: 663
- Population Apoptotic (%) [6]: 45%
- Population Fragmented Nuclei (%) [6]: 6%
- Population Healthy Nuclei (%) [6]: 83%
- Population Membrane Permeable-Phenotype (%) [6]: 0%
- Population Mitochondria Different-Phenotype (%) [6]: 26%
- Population Mitotic Cells (%) [6]: 54%
- Population Pyknosed Nuclei (%) [6]: 9%
- Population Tubulin-Different-Phenotype (%) [6]: 10%
- Total Cell Count [6]: 469
- Population Apoptotic (%) [7]: 28%
- Population Fragmented Nuclei (%) [7]: 9%
- Population Healthy Nuclei (%) [7]: 81%
- Population Hoechst High Intensity Objects (%) [7]: 4%
- Population Membrane Permeable-Phenotype (%) [7]: 0%
- Population Mitochondria Different-Phenotype (%) [7]: 16%
- Population Mitotic Cells (%) [7]: 71%
- Population Normal (%) [7]: 95%
- Population Pyknosed Nuclei (%) [7]: 9%
- Population Tubulin-Different-Phenotype (%) [7]: 15%
- Total Cell Count [7]: 649
- Population Apoptotic (%) [8]: 23%
- Population Fragmented Nuclei (%) [8]: 8%
- Population Healthy Nuclei (%) [8]: 86%
- Population Hoechst High Intensity Objects (%) [8]: 3%
- Population Mitochondria Different-Phenotype (%) [8]: 30%
- Population Mitotic Cells (%) [8]: 76%
- Population Normal (%) [8]: 96%
- Population Pyknosed Nuclei (%) [8]: 5%
- Population Tubulin-Different-Phenotype (%) [8]: 11%
- Total Cell Count [8]: 593
- Population Apoptotic (%) [9]: 19%
- Population Fragmented Nuclei (%) [9]: 14%
- Population Healthy Nuclei (%) [9]: 78%
- Population Hoechst High Intensity Objects (%) [9]: 2%
- Population Membrane Permeable-Phenotype (%) [9]: 3%
- Population Mitochondria Different-Phenotype (%) [9]: 11%
- Population Mitotic Cells (%) [9]: 80%
- Population Normal (%) [9]: 97%
- Population Pyknosed Nuclei (%) [9]: 6%
- Population Tubulin-Different-Phenotype (%) [9]: 9%
- Total Cell Count [9]: 1112
- Population Apoptotic (%) [10]: 36%
- Population Fragmented Nuclei (%) [10]: 10%
- Population Healthy Nuclei (%) [10]: 81%
- Population Hoechst High Intensity Objects (%) [10]: 3%
- Population Membrane Permeable-Phenotype (%) [10]: 1%
- Population Mitochondria Different-Phenotype (%) [10]: 17%
- Population Mitotic Cells (%) [10]: 63%
- Population Normal (%) [10]: 96%
- Population Pyknosed Nuclei (%) [10]: 8%
- Population Tubulin-Different-Phenotype (%) [10]: 10%
- Total Cell Count [10]: 700
- Population Apoptotic (%) [11]: 21%
- Population Fragmented Nuclei (%) [11]: 15%
- Population Healthy Nuclei (%) [11]: 79%
- Population Hoechst High Intensity Objects (%) [11]: 3%
- Population Membrane Permeable-Phenotype (%) [11]: 1%
- Population Mitochondria Different-Phenotype (%) [11]: 11%
- Population Mitotic Cells (%) [11]: 78%
- Population Normal (%) [11]: 96%
- Population Pyknosed Nuclei (%) [11]: 5%
- Population Tubulin-Different-Phenotype (%) [11]: 9%
- Total Cell Count [11]: 1088
- Population Apoptotic (%) [12]: 27%
- Population Fragmented Nuclei (%) [12]: 13%
- Population Healthy Nuclei (%) [12]: 82%
- Population Hoechst High Intensity Objects (%) [12]: 1%
- Population Membrane Permeable-Phenotype (%) [12]: 2%
- Population Mitochondria Different-Phenotype (%) [12]: 12%
- Population Mitotic Cells (%) [12]: 72%
- Population Normal (%) [12]: 98%
- Population Pyknosed Nuclei (%) [12]: 4%
- Population Tubulin-Different-Phenotype (%) [12]: 6%
- Total Cell Count [12]: 947
